Source: the RNAGym collection of RNA variant scans (doi:10.1126/science.aae0568)
Variants at the floor of the assay were thinned out.

B1: tRNA (parent)
chain: GUUCCGUUGGCGUAAUGGUAACGCGUCUCCCUCCUAAGGAGAAGACUGCGGGUUCGAGUCCCGUACGGAACG

Variants of: B1
Experiment: yeast fitness relative to wild type (ratio to wild type); higher = fitter; tRNA-Arg(CCU), competitive growth, 37 C, YPD
Summary of the method: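 A pool of Saccharomyces cerevisiae strains, each with a tRNA-Arg(CCU) gene variant at the native genomic locus, was competed in YPD at 37°C for 24 hours across six parallel replicates. The variants had been chemically synthesised at a 3% per-site mutation rate over 69 sites, and gene amplicons before and after competition were read by 100-nucleotide paired-end sequencing. Darwinian fitness relative to wild type rested on changes in genotype frequencies. Genotypes required ≥ 100 starting reads, and estimates < 0.5 were set to 0.5.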

Question: With GUUGCGUUGGCGUUAUGGUAACGCGUCUCCUUCCUAAGGGGAAGACUGCGGGUUCGAGUCCCGUACGGAACG as the variant, how does the yeast fitness read?
Answer: ≤ 0.5

Question: Which yeast fitness does the source give for GUUCCGUUGGCGAAAUGGUAACGCGUCUCCCUCCUAAGGAGAAGACUGCGGGUUCGACUCCCGUACGGAACG here?
Answer: 0.853

Question: For GUUCCGUUGGCGUAAUGGUAACGGGUCUCCCUGCUCCGGAGCAGACUGCGGGUUCGAGUUCCGUACUGAACG, which yeast fitness is on record?
Answer: ≤ 0.5

Question: With GUUCCGUUGGCGUAAUGGUGACGCGUCUCCCUCCUAAGGAGAAGACUGCGGGUUCGAGUCCCCUACGGAACG as the variant, how does the yeast fitness read?
Answer: 0.837

Question: With GUUCCGUUGGCGUAAUGGUAACGCGUCUCCCUCGUACAGAGAAGACUGCGGGUUCGAGUCCCGUAUGGAACG as the variant, how does the yeast fitness read?
Answer: ≤ 0.5

Question: Which yeast fitness does the source give for GUUCCGUUGCCGUAAUGGUAACGCGUCUCCCCACUAAGGAGAAGUCUGCGGGUUCGAGUCCCGUACGGAACG here?
Answer: ≤ 0.5

Question: With GUUCCGUUGGCGUAAUGGUAACGCGUUUCCCUCCUAAAGAGAAGACUGCGGGUUCGAGUCUCGUAAGGAACG as the variant, how does the yeast fitness read?
Answer: ≤ 0.5

Question: Which yeast fitness does the source give for GUUCCGUUAGCGUAAUGGUAACGCGUCUCGCCCCUAAGGAAAAGACUGCGGGUUCGUGUCCCGUACGGAACG here?
Answer: ≤ 0.5

Question: For GUUCCGUUGGAGUAAUGGUAUCGCGUCUCCCUCCUAAGGAAAAGACUGCGGGUUCGAGUCCCGUACGGAACG, which yeast fitness is on record?
Answer: ≤ 0.5

Question: With GUUGCGUUGCCCUAAUGGUACCGCGUCUCCCUCCUAAGGAGAAGACUCCGGGUUCGAGUCCCGUACGGAACG as the variant, how does the yeast fitness read?
Answer: ≤ 0.5

Question: For GUUCCGUUCGCGUGAUGGUAACGCGUCUCCCUCCUAAGGAGAAGACUGCGGGUUCGAGUCCCGUACAGAACG, which yeast fitness is on record?
Answer: ≤ 0.5

Question: With GUUCCGUUGGCGUAAUGGUAACGCGUCUCCCUCCUCAGGAGAAGACUGCGGGUUCGACUCCUGUACGGAACG as the variant, how does the yeast fitness read?
Answer: ≤ 0.5

Question: For GAGCCGUUGGAGUAACGGUAAGGCGUCUCCCUCCUAAGGAGAAGACUGCGGGUUCGCGUCCAGUACGGAACG, which yeast fitness is on record?
Answer: 0.572

Question: For GCUCCGUUGGCGUAAUGGGAACGCGUCUCCCUCCUAAGGAGAAGACUGCGGGUUCGAGUCCCGUACGGAACG, which yeast fitness is on record?
Answer: 0.867

Question: For GUUACCUUGGCGUAAUGGUAACGCGUCUCCCUCCUAAGGAGAAGACUGCGGGUUCGAGUCCCGUACGGAACG, which yeast fitness is on record?
Answer: 0.703

Question: For GUUCCGCUGGCGUGAUGGUAACACAUCUCCCUCCUUAGGAGAUGACUGCGGGUUCGAGUCCCGUACGGAACG, which yeast fitness is on record?
Answer: ≤ 0.5

Question: Which yeast fitness does the source give for GUUCCGUUGGCAUAAUGGUAACGCGUCUCCCUCCUAAGGAGAAGACUGCGGGAUCGAGUCCCGUACGGAACG here?
Answer: 0.62

Question: With GUUUCGUUGGCGUCAUGGUAACGCGUCUCCCUCCUAAGGAGAAGACUGCGGGUUCGAGUCCCGUACGCAACG as the variant, how does the yeast fitness read?
Answer: ≤ 0.5

Question: Which yeast fitness does the source give for GUACCGUUGGCGUUAUGGUAACGCGUCUCCCUCCUAGGGAGAAGACUGCGGGUUCGCGUCCCGUACGGAACG here?
Answer: ≤ 0.5

Question: Which yeast fitness does the source give for GUUCCGUUGGCGAAAUGGUAACGCGUCUCCCUCCUAUGGACAAGACUGCGGGUUCGAGCCCCGUACGGAACG here?
Answer: ≤ 0.5

Question: With GUUCCGUUGGCGUAAUGGUACCGCGUCUCCCUCCUAAGGAGAAGACUGCGGGUUCGAGUCCCGUACGCAACG as the variant, how does the yeast fitness read?
Answer: 0.67

Question: For GUUCCGUUGGCGUAAUGGUAACGCGUCUCCCUCCUAAGGAGAAGACUCCGGGUUCGAGACCCGUAUGGAACG, which yeast fitness is on record?
Answer: 0.679

Question: For GUUCCGUUGGCGUAUUGGUAACGCGUCUCUCUCCUAAGGAGAAGACUGCGGGUUCGAGUCCUGUACGGAACG, which yeast fitness is on record?
Answer: 0.572

Question: Which yeast fitness does the source give for GUUCCGUUCGCGUAAUGGUAACGCGUCUCCGUCCUAAGGAGAAGACUGCGGGUUCGAGUCCCGUAAGCAACG here?
Answer: 0.553

Question: For GUUCCGUUGGCGUAAUGGUAACGCGUCUCACUCCUAAGGAGAAGACUGCAGGUUCGAGUCCCGUACGGAACG, which yeast fitness is on record?
Answer: 0.677

Question: For GUUCCGUUGGCGUAAUGGUAACGCGUCUCGGAUCUAAGGAGAAGACUGCGGGUUCGAGUCCCGUACGGAACG, which yeast fitness is on record?
Answer: 0.554

Question: Which yeast fitness does the source give for GUUCUGUUGGCGUAAUGGUAUCGCGUCUCGCUCCUAAGGAGAAGACUGCGGGUUCGAGUCCCGUACGGAUCG here?
Answer: 0.651

Question: Which yeast fitness does the source give for GUCCCGUUGGCGAAAUGGUCACGCGUCUCGAUCCUAAGGAGAAGACUGCGGGUAUGAGUCCCGUACGGAACG here?
Answer: 0.521

Question: For GUUGCGUUGGCGUAAUGGUAACGCGUCUCCCUCCUAAGGAGAAGACUGCGGGUUCGAGUCCCGUCCGGAACG, which yeast fitness is on record?
Answer: 0.733

Question: Which yeast fitness does the source give for GUUCCGUAGGCGUAAUGGUAACGCGUCUCCCUCCUAAGGACAAGACUGCGGGUUCGAGUCCUGUUCGGAACG here?
Answer: ≤ 0.5

Question: Which yeast fitness does the source give for GUUCCAUUGGCGUAAUGGUAACGCGUAUCUCUCCUAAGGACAUGACUGAGGGUUCGAGUCCCUUACGGAACG here?
Answer: 0.54

Question: Which yeast fitness does the source give for GUUCCGUUGGCGUAAGGGUAACGCGUCUCCCUCCUAAGGAGAAGACUGCGGGUUUGAGUCCCGUACCGAACG here?
Answer: ≤ 0.5

Question: For GGUCCGUUGGCGUAAUGGUAACGCGUCUCCCUUCUUAGGAGACGACUGCGGGUUCGAGUCCCGUACGGCACG, which yeast fitness is on record?
Answer: 0.767

Question: Which yeast fitness does the source give for GUUCCGUUGGCGUAAUGAUAACGCGUCUCCCUCCUGAGGAGUAGACUGCGGGUUCGAGUCCCGUACGGACCG here?
Answer: 0.784

Question: Which yeast fitness does the source give for GUUCUGUUGGCGUAAUGGUAACGCGACUCCCUCCUAAGGAGAAGACUGCGGGUCCGAGUCCCGUACGGAACG here?
Answer: 0.644

Question: With GUUCCGUUGGCGUAAUGGUCACGCGUCUUCCUCCUAAGGAGAAGACUGCCGGUUCGAGUCCCGUACGGAACG as the variant, how does the yeast fitness read?
Answer: ≤ 0.5

Question: Which yeast fitness does the source give for GUUGCGUUGGCGUUAUGGUAACGCGUCUCCCUCUUAAGGAGAAGACUGCGGGUUCGAGUCCCGUACGGAACG here?
Answer: 0.591
